Where only a bound is given, the exact number is not on record here.

The test system of one assay is Influenza A virus. The experiment in a line: Antiviral activity against Influenza virus (A/Sweden/3/50/ (H1N1)) in dog kidney (MDCK) cells expressed. Format: functional, organism-based. A digest of the protocol:
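Plaque reduction assay. Confluent MDCK monolayers were infected with 50-150 PFU in the presence of compound, then overlaid with nutrient agarose containing 0.1 µg/mL trypsin, 100 µg/mL DEAE-dextran and compound. After 3-4 days at 36 °C, cells were formalin-fixed and methyl violet-stained, and plaques were counted as % of the untreated infected control, in triplicate. IC50 came from mean-versus-log concentration curves.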

A short description of assay [1]: Cytotoxicity in uninfected dog kidney (MDCK) cells. Format: cell-based. Particulars: Canis lupus familiaris. The essentials: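 Dividing MDCK cells seeded at 2 × 10^4 cells/well in 24-well plates; compound added to growth medium at various concentrations. Cell growth compared with untreated controls over 4 days incubation (3-4 cell doublings).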

In the case of `COc1nc(N)nc2c1ncn2[C@@H]1O[C@H](CO)[C@@H](O)[C@H]1F`, the values for the IC50 (with Influenza A virus; in assay [1]) were 16 µM and > 500 µM, respectively.

`CSc1ncnc2c1ncn2[C@@H]1O[C@H](CO)[C@@H](O)[C@H]1F`: the IC50 (in general, the concentration that inhibits the measured activity by half) in the assay on Influenza A virus is > 100 µM; in assay [1], > 500 µM.

On to `OC[C@H]1O[C@@H](n2cnc3c(O)ncnc32)[C@H](F)[C@@H]1O`, for which the values for the IC50 (in the assay on Influenza A virus; in assay [1]) were > 100 µM and > 500 µM, respectively.

Take `Nc1nc(F)nc2c1ncn2[C@@H]1O[C@H](CO)[C@@H](O)[C@H]1F`: the IC50 was > 100 µM with Influenza A virus and 120 µM in assay [1].

For the compound `CSc1nc(N)nc2c1ncn2[C@@H]1O[C@H](CO)[C@@H](O)[C@H]1F`, the figures for the concentration for half-maximal inhibition (IC50) (in the assay with Influenza A virus; in assay [1]) were > 100 µM and > 500 µM, respectively.

`CCOc1nc(N)nc2c1ncn2[C@@H]1O[C@H](CO)[C@@H](O)[C@H]1F`: the results for the IC50 (with Influenza A virus; in assay [1]) were 29 µM and > 500 µM, respectively.

Regarding `Cc1nc(N)nc2c1ncn2[C@@H]1O[C@H](CO)[C@@H](O)[C@H]1F`, the IC50 is > 100 µM in the assay on Influenza A virus and > 500 µM in assay [1].

As to `CCOc1ncnc2c1ncn2[C@@H]1O[C@H](CO)[C@@H](O)[C@H]1F`, the figures for the IC50 (in the assay on Influenza A virus; in assay [1]) were > 100 µM and > 500 µM, respectively.

Regarding `COc1nc(N)c2ncn([C@@H]3O[C@H](CO)[C@@H](O)[C@H]3F)c2n1`, the IC50 in the assay with Influenza A virus is > 100 µM; in assay [1] it was > 500 µM.

For `Nc1nc(NC2CC2)c2ncn([C@@H]3O[C@H](CO)[C@@H](O)[C@H]3F)c2n1`, the IC50 with Influenza A virus is 72 µM; in assay [1] it was > 500 µM.

On to `Nc1nc(I)c2ncn([C@@H]3O[C@H](CO)[C@@H](O)[C@H]3F)c2n1`, for which the IC50 in the assay with Influenza A virus was 23 µM; in assay [1], 300 µM.

Consider `Nc1nc(N)c2ncn([C@@H]3O[C@H](CO)[C@@H](O)[C@H]3F)c2n1`, for which the IC50 with Influenza A virus is 15 µM; in assay [1], > 500 µM.

For the compound `Nc1nc(Cl)c2ncn([C@@H]3O[C@H](CO)[C@@H](O)[C@H]3F)c2n1`, the IC50 in the assay on Influenza A virus was 17 µM; in assay [1], > 500 µM.

For the compound `Nc1ncc2ncn([C@@H]3O[C@H](CO)[C@@H](O)[C@H]3F)c2n1`, the IC50 is > 100 µM in the assay with Influenza A virus and > 500 µM in assay [1].

Take `Cc1nc(N)c2ncn([C@@H]3O[C@H](CO)[C@@H](O)[C@H]3F)c2n1`: the IC50 with Influenza A virus is > 100 µM; in assay [1], > 500 µM.

As for `OC[C@H]1O[C@@H](n2cnc3c(NC4CC4)ncnc32)[C@H](F)[C@@H]1O`, the IC50 with Influenza A virus is > 100 µM; in assay [1], > 500 µM.

Consider `COc1ncnc2c1ncn2[C@@H]1O[C@H](CO)[C@@H](O)[C@H]1F`, for which the IC50 was > 100 µM in the assay with Influenza A virus and > 500 µM in assay [1].

As to `CCCOc1nc(N)nc2c1ncn2[C@@H]1O[C@H](CO)[C@@H](O)[C@H]1F`, the IC50 in the assay with Influenza A virus was 36 µM; in assay [1], > 500 µM.

`Nc1ncnc2c1ncn2[C@@H]1O[C@H](CO)[C@@H](O)[C@H]1F` [2'-BETA-FLUORO-2',3'-DEOXYADENOSINE]: the figures for the 50% inhibitory concentration (IC50) (with Influenza A virus; in assay [1]) were 52 µM and 320 µM, respectively.
